# Results gathered from unrelated publications.
# Each line is one published result; the experiments were not run side by side.
# Medium: Caco-2
Compound,setting,Papp B→A
C[C@@H]1O[C@@H](OC[C@H]2O[C@@H](Oc3c(-c4ccc(OCCO)c(OCCO)c4)oc4cc(OCCO)cc(O)c4c3=O)[C@H](O)[C@@H](O)[C@@H]2O)[C@H](O)[C@H](O)[C@H]1O,"100 µg/mL, 2 h",2.67 ×10⁻⁶ cm/s
N#C[C@@]1(c2ccc3c(N)ncnn23)O[C@H](CO)[C@@H](O)[C@H]1O,"10 µM, 2 h",25.4 ×10⁻⁶ cm/s
O=C(CCc1ccc(O)cc1)c1c(O)cc(O)cc1O[C@@H]1O[C@H](CO)[C@@H](O)[C@H](O)[C@H]1O,"100 µg/mL, 2 h",5.39 ×10⁻⁶ cm/s
C[C@H]1O[C@@H](O[C@H]2[C@@H](O)C[C@H](O[C@H]3[C@@H](O)C[C@H](O[C@H]4CC[C@@]5(C)[C@H](CC[C@@H]6[C@@H]5C[C@@H](O)[C@]5(C)[C@@H](C7=CC(=O)OC7)CC[C@]65O)C4)O[C@@H]3C)O[C@@H]2C)C[C@H](O)[C@@H]1O,"10 µM, 2 h",13.6 ×10⁻⁶ cm/s
N#Cc1ccc(C[C@H](Nc2nnc(-c3ccc(F)cc3)s2)C(=O)N2CCc3ccccc32)cc1,"100 µM, 2 h",314 ×10⁻⁶ cm/s
C[C@H]1O[C@@H](O[C@H]2[C@@H](O)C[C@H](O[C@H]3[C@@H](O)C[C@H](O[C@H]4CC[C@@]5(C)[C@H](CC[C@@H]6[C@@H]5C[C@@H](O)[C@]5(C)[C@@H](C7=CC(=O)OC7)CC[C@]65O)C4)O[C@@H]3C)O[C@@H]2C)C[C@H](O)[C@@H]1O,"5 µM, 2 h",17.9 ×10⁻⁶ cm/s
Cc1cc(C)c(CNC(=O)c2cc(Cl)c3c(c2C)O[C@@](C)([C@H]2CC[C@H](N(C)C)CC2)O3)c(=O)[nH]1,30 µM,19 ×10⁻⁶ cm/s
CC[C@]1(O)C[C@@H]2CN(CCc3c([nH]c4ccccc34)[C@@](C(=O)OC)(c3cc4c(cc3OC)N(C)[C@H]3[C@@](O)(C(=O)OC)[C@H](OC(C)=O)[C@]5(CC)C=CCN6CC[C@]43[C@@H]65)C2)C1,"10 µM, 2 h",22.9 ×10⁻⁶ cm/s
COc1ccc([C@@H]2CC(=O)c3c(O)cc(O)cc3O2)cc1O,"100 µg/mL, 2 h",21.4 ×10⁻⁶ cm/s
Cc1ccc(N(c2ccc(NC(=O)CN(C)c3ccccc3N3CCCC3=O)cc2)C(C)C)cc1,,2.52 ×10⁻⁶ cm/s
N#Cc1ccc(C[C@H](Nc2nnc(-c3ccc(F)cc3)o2)C(=O)N2CCc3ccccc32)cc1,"100 µM, 2 h",237 ×10⁻⁶ cm/s
CC(C)c1nc(N(C)S(C)(=O)=O)nc(-c2ccc(F)cc2)c1/C=C/[C@@H](O)C[C@@H](O)CC(=O)O,"5 µM, 2 h",14.6 ×10⁻⁶ cm/s
O=c1cc(-c2ccccc2)oc2cc(O)c(O)c(O)c12,"100 µg/mL, 2 h",2.76 ×10⁻⁶ cm/s
N#Cc1ccc(C[C@H](Nc2ncc(-c3ccc(F)cc3)o2)C(=O)N2CCc3ccccc32)cc1,"100 µM, 2 h",200 ×10⁻⁶ cm/s
